Source: ChEMBL document CHEMBL4699576, “Oxidized Juncuenin B Analogues with Increased Antiproliferative Activity on Human Adherent Cell Lines: Semisynthesis and Biological Evaluation” (J Nat Prod, 2020)
Calls of active or inactive are those of the source. The rule behind the calls is not given here.

System: A2780
Experiment: Antiproliferative activity against human A2780 cells assessed as reduction in cell viability at 0.1 to 30 uM after 72 hrs by MTT assay
Format: functional, cell-based
Settings: dose microM 0.1-30, time 72.0 hrs
Outline: (§1)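 Cells were grown in MEM with 10% FBS, 1% nonessential amino acids and 1% penicillin–streptomycin–amphotericin B at 37 °C in humidified 5% CO2. They were seeded at 5000 cells/well and exposed to 0.1–30 μM compound for 72 h. MTT (5 mg/mL solution) was added for 4 h, and formazan was dissolved in DMSO and read at 545 nm against untreated cells. IC50 values came from normalized sigmoidal dose–response fits.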

Row | Structure (SMILES) | Activity
1 | C=CC1=C(C)C(=O)C=C2c3ccc(O)c(C)c3CC[C@]21OC | inactive
2 | C=CC1=C(C)C(=O)C(OCCCC)(OCCCC)c2c1ccc1c2C=CC(=O)C1(C)OCCCC (racemic) | inactive

System: C-33-A
Experiment: Antiproliferative activity against human C33A cells assessed as reduction in cell viability after 72 hrs by MTT assay
Format: functional, cell-based
Settings: not given
Outline: (§2)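 C33A cells were kept in MEM with 10% FBS, 1% nonessential amino acids and 1% penicillin–streptomycin–amphotericin B at 37 °C under 5% CO2. They were seeded at 10 000 cells/well and treated with 0.1–30 μM for 72 h. MTT (5 mg/mL solution) was added for 4 h, and formazan was dissolved in DMSO and read at 545 nm against untreated controls. IC50 values came from normalized sigmoidal curve fits.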

Row | Structure (SMILES) | IC50 [µM]
3 | C=CC1=C(C)C(=O)C=C2C3=C(CC[C@@]21OC)[C@](C)(OC)C(=O)C=C3 (stereo in doubt) | 5.3
4 | C=CC1=C(C)C(=O)C=C2c3ccc(O)c(C)c3CC[C@@]21OCC | 4.9
5 | C=CC1=C(C)C(=O)C=C2c3ccc(O)c(C)c3CC[C@@]21OC | 5.3

System: NIH3T3
Experiment: Antiproliferative activity against mouse NIH/3T3 cells assessed as reduction in cell viability at 0.1 to 30 uM after 72 hrs by MTT assay
Format: functional, cell-based
Settings: dose microM 0.1-30, time 72.0 hrs
Outline: as §1

Row | Structure (SMILES) | Activity
6 | C=CC1=C(C)C(=O)C(OCCCC)(OCCCC)c2c1ccc1c2C=CC(=O)C1(C)OCCCC (racemic) | inactive

System: MCF7
Experiment: Antiproliferative activity against human MCF7 cells assessed as reduction in cell viability after 72 hrs by MTT assay
Format: functional, cell-based
Settings: MCF7, 72 h
Outline: as §1

Row | IC50 [µM] | Structure (SMILES)
7 | 6.2 | C=CC1=C(C)C(=O)C=C2c3ccc(O)c(C)c3CC[C@@]21OC
8 | 11.7 | C=Cc1c(C)c(O)cc2c1CCc1c-2ccc(O)c1C

System: MDA-MB-231
Experiment: Antiproliferative activity against human MDA-MB-231 cells assessed as reduction in cell viability after 72 hrs by MTT assay
Format: functional, cell-based
Settings: MDA-MB-231, 72 h

Row | IC50 [µM] | Structure (SMILES)
9 | 9.4 | C=Cc1c(C)c(O)cc2c1CCc1c-2ccc(O)c1C

System: SiHa
Experiment: Antiproliferative activity against human SiHa cells assessed as reduction in cell viability after 72 hrs by MTT assay
Format: functional, cell-based
Settings: not given
Outline: as §1

Row | Structure (SMILES) | IC50 [µM]
10 | C=CC1=C(C)C(=O)C=C2C3=C(CC[C@@]21OC)[C@](C)(OC)C(=O)C=C3 (stereo in doubt) | 20
11 | C=CC1=C(C)C(=O)C=C2C3=C(CC[C@]21OC)[C@@](C)(OC)C(=O)C=C3 (stereo in doubt) | 20
12 | C=CC1=C(C)C(=O)C=C2C3=C(CC[C@]21OC)[C@](C)(OC)C(=O)C=C3 (stereo in doubt) | 20
13 | C=CC1=C(C)C(=O)C=C2C3=C(CC[C@@]21OC)[C@@](C)(OC)C(=O)C=C3 (stereo in doubt) | 20

System: AGS
Experiment: Antiproliferative activity against human AGS cells assessed as reduction in cell viability after 48 hrs by Alamar Blue assay
Format: functional, cell-based
Settings: not given

Row | Structure (SMILES) | IC50 [µM]
14 | C=Cc1cc(O)cc2ccc3c(C)c(O)ccc3c12 | 32.9

System: A2780
Experiment: Antiproliferative activity against human A2780 cells assessed as reduction in cell viability after 72 hrs by MTT assay
Format: functional, cell-based
Settings: A2780, 72 h
Outline: as §1

Row | IC50 [µM] | Structure (SMILES)
15 | 7.7 | C=CC1=C(C)C(=O)C=C2C3=C(CC[C@@]21OC)[C@](C)(OC)C(=O)C=C3 (stereo in doubt)
16 | 8.7 | C=CC1=C(C)C(=O)C=C2c3ccc(O)c(C)c3CC[C@@]21OC

More lines, now with the values behind:

Row | Structure (SMILES) | IC50 [µM]
17 | C=CC1=C(C)C(=O)C=C2c3ccc(O)c(C)c3CC[C@@]21OCC | 2.8
18 | C=Cc1c(C)c(O)cc2c1CCc1c-2ccc(O)c1C | 7.3

System: SiHa
Experiment: Antiproliferative activity against human SiHa cells assessed as reduction in cell viability at 0.1 to 30 uM after 72 hrs by MTT assay
Format: functional, cell-based
Settings: dose microM 0.1-30, time 72.0 hrs
Outline: as §1

Row | Structure (SMILES) | Activity
19 | C=CC1=C(C)C(=O)C=C2c3ccc(O)c(C)c3CC[C@@]21OCC | inactive

System: SGC-7901
Experiment: Antiproliferative activity against human SGC-7901 cells assessed as reduction in cell viability after 48 hrs by Alamar Blue assay
Format: functional, cell-based
Settings: SGC-7901, 48 h

Row | Structure (SMILES) | IC50 [µM]
20 | C=Cc1cc(O)cc2ccc3c(C)c(O)ccc3c12 | 35.9

System: HeLa
Experiment: Antiproliferative activity against human HeLa cells assessed as reduction in cell viability after 72 hrs by MTT assay
Format: functional, cell-based
Settings: not given
Outline: as §1

Row | IC50 [µM] | Structure (SMILES)
21 | 3.7 | C=CC1=C(C)C(=O)C=C2c3ccc(O)c(C)c3CC[C@@]21OCC
22 | 0.9 | C=CC1=C(C)C(=O)C=C2c3ccc(O)c(C)c3CC[C@@]21OC
23 | 2.9 | C=Cc1c(C)c(O)cc2c1CCc1c-2ccc(O)c1C

System: NIH3T3
Experiment: Antiproliferative activity against mouse NIH/3T3 cells assessed as reduction in cell viability after 72 hrs by MTT assay
Format: functional, cell-based
Settings: NIH3T3, 72 h
Outline: as §1

Row | Structure (SMILES) | IC50 [µM]
24 | C=CC1=C(C)C(=O)C=C2C3=C(CC[C@@]21OC)[C@](C)(OC)C(=O)C=C3 (stereo in doubt) | 21.6
25 | C=CC1=C(C)C(=O)C=C2C3=C(CC[C@]21OC)[C@@](C)(OC)C(=O)C=C3 (stereo in doubt) | > 30
26 | C=CC1=C(C)C(=O)C=C2c3ccc(O)c(C)c3CC[C@@]21OCC | > 30
27 | C=CC1=C(C)C(=O)C=C2c3ccc(O)c(C)c3CC[C@@]21OC | 25.8
28 | C=Cc1c(C)c(O)cc2c1CCc1c-2ccc(O)c1C | > 30

System: C-33-A
Experiment: Antiproliferative activity against human C33A cells assessed as reduction in cell viability at 0.1 to 30 uM after 72 hrs by MTT assay
Format: functional, cell-based
Settings: dose microM 0.1-30, time 72.0 hrs
Outline: as §2

Row | Structure (SMILES) | Activity
29 | C=CC1=C(C)C(=O)C=C2c3ccc(O)c(C)c3CC[C@]21OC | inactive
30 | C=CC1=C(C)C(=O)C(OCCCC)(OCCCC)c2c1ccc1c2C=CC(=O)C1(C)OCCCC (racemic) | inactive

System: MCF7
Experiment: Antiproliferative activity against human MCF7 cells assessed as reduction in cell viability at 0.1 to 30 uM after 72 hrs by MTT assay
Settings: dose microM 0.1-30, time 72.0 hrs

Row | Structure (SMILES) | Activity
31 | C=CC1=C(C)C(=O)C=C2c3ccc(O)c(C)c3CC[C@@]21OCC | Active
32 | C=CC1=C(C)C(=O)C=C2c3ccc(O)c(C)c3CC[C@]21OC | inactive
33 | C=CC1=C(C)C(=O)C(OCCCC)(OCCCC)c2c1ccc1c2C=CC(=O)C1(C)OCCCC (racemic) | inactive

System: not listed separately
Experiment: Selectivity ratio of IC50 for antiproliferative activity against human T47D cells to IC50 for antiproliferative activity against human MCF7 cells
Format: functional
Settings: not given

Row | Structure (SMILES) | Ratio IC50
34 | C=Cc1c(C)c(O)cc2c1CCc1c-2ccc(O)c1C | 2.5

System: HeLa
Experiment: Antiproliferative activity against human HeLa cells assessed as reduction in cell viability at 0.1 to 30 uM after 72 hrs by MTT assay
Settings: dose microM 0.1-30, time 72.0 hrs

Row | Structure (SMILES) | Activity
35 | C=CC1=C(C)C(=O)C=C2C3=C(CC[C@@]21OC)[C@](C)(OC)C(=O)C=C3 (stereo in doubt) | Active
36 | C=CC1=C(C)C(=O)C=C2c3ccc(O)c(C)c3CC[C@@]21OCC | Active
37 | C=CC1=C(C)C(=O)C=C2c3ccc(O)c(C)c3CC[C@@]21OC | Active
38 | C=CC1=C(C)C(=O)C=C2c3ccc(O)c(C)c3CC[C@]21OC | inactive
39 | C=CC1=C(C)C(=O)C(OCCCC)(OCCCC)c2c1ccc1c2C=CC(=O)C1(C)OCCCC (racemic) | inactive

System: T47D
Experiment: Antiproliferative activity against human T47D cells assessed as reduction in cell viability at 0.1 to 30 uM after 72 hrs by MTT assay
Format: functional, cell-based
Settings: dose microM 0.1-30, time 72.0 hrs
Outline: as §1

Row | Structure (SMILES) | Activity
40 | C=CC1=C(C)C(=O)C=C2C3=C(CC[C@@]21OC)[C@](C)(OC)C(=O)C=C3 (stereo in doubt) | Active
41 | C=CC1=C(C)C(=O)C=C2c3ccc(O)c(C)c3CC[C@@]21OCC | Active
42 | C=CC1=C(C)C(=O)C=C2c3ccc(O)c(C)c3CC[C@@]21OC | Active

System: T47D
Experiment: Antiproliferative activity against human T47D cells assessed as reduction in cell viability after 72 hrs by MTT assay
Format: functional, cell-based
Settings: not given
Outline: as §1

Row | IC50 [µM] | Structure (SMILES)
43 | 15 | C=CC1=C(C)C(=O)C=C2C3=C(CC[C@@]21OC)[C@](C)(OC)C(=O)C=C3 (stereo in doubt)
44 | 15 | C=CC1=C(C)C(=O)C=C2C3=C(CC[C@]21OC)[C@@](C)(OC)C(=O)C=C3 (stereo in doubt)
45 | 8.8 | C=CC1=C(C)C(=O)C=C2c3ccc(O)c(C)c3CC[C@@]21OCC
46 | 15 | C=CC1=C(C)C(=O)C=C2C3=C(CC[C@]21OC)[C@](C)(OC)C(=O)C=C3 (stereo in doubt)
47 | 15 | C=CC1=C(C)C(=O)C=C2C3=C(CC[C@@]21OC)[C@@](C)(OC)C(=O)C=C3 (stereo in doubt)
